# Measurements: ChEMBL document CHEMBL3352456, “Design, synthesis and biological activity of a novel Rutin analogue with improved lipid soluble properties” (Bioorg Med Chem, 2015)
# The source made the active and inactive calls. The calls are words filed in the database; no cut-off is given here.
# Tests used:
# Nannizzia gypsea [1] = experiment: Antifungal activity against Nannizzia gypsea (Bodin) Guiart et Grigoraki CBS 286.63 assessed as growth inhibition at 100 ug/ml measured on day 7 by sabouraud dextrose agar diffusion method relative to control; type: functional
# How it was run: (§1)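 Dermatophyte strains kept on Sabouraud dextrose agar slants. Mycelium disks (10 mm) from a stationary-phase culture grown at 26 ± 1 °C on cellophane over SDA to log phase, then moved onto SDA containing compound added from DMSO stock at 45 °C (final DMSO 0.1%; DMSO-only controls). Colony diameter measured daily for 7 days. % inhibition = (dex − dex')/dex × 100. Three replicates per concentration; mean of three independent experiments.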
# [2] = Antioxidant activity assessed as superoxide anion radical scavenging by photochemiluminescence method relative to trolox; type: physicochemical
# How it was run: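 Superoxide was generated photochemically from luminol under UV light (351 nm). Lag time (water-soluble, ACW) or integrated light emission over 180 s (lipid-soluble, ACL) was compared with a Trolox standard curve. Samples were centrifuged 5 min at 16000 g and diluted 1:40 in water (ACW) or methanol (ACL). Triplicate determinations.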
# Trichophyton rubrum [3] = experiment: Antifungal activity against Trichophyton rubrum (Castellani) Sabouraud IHME 4321 assessed as growth inhibition at 20 ug/ml measured on day 7 by sabouraud dextrose agar diffusion method relative to control; type: functional; conditions: (Castellani) Sabouraud IHME 4321, 168 h, read-out: GI; how it was run: as §1
# K562 [4] = experiment: Induction of apoptosis in human K562 cells assessed as apoptotic cells at 10 uM after 3 days by Annexin-V staining-based assay (reference value: 11.37%); type: functional
# K562 [5] = experiment: Induction of apoptosis in human K562 cells assessed as late apoptotic cells at 1000 uM after 3 days by Annexin-V staining-based assay (reference value: 5.96%); type: functional
# K562 [6] = experiment: Induction of apoptosis in human K562 cells assessed as live cells at 5 uM after 3 days by Annexin-V staining-based assay (reference value: 87.33%); type: functional
# K562 [7] = experiment: Induction of apoptosis in human K562 cells assessed as late apoptotic cells at 500 uM after 3 days by Annexin-V staining-based assay (reference value: 5.96%); type: functional
# Trichophyton tonsurans [8] = experiment: Antifungal activity against Trichophyton tonsurans Malmsten CBS 483.76 assessed as growth inhibition at 20 ug/ml measured on day 7 by sabouraud dextrose agar diffusion method relative to control; type: functional; conditions: Malmsten CBS 483.76, 168 h, read-out: GI; how it was run: as §1
# K562 [9] = experiment: Induction of apoptosis in human K562 cells assessed as apoptotic cells at 500 uM after 3 days by Annexin-V staining-based assay (reference value: 11.37%); type: functional
# K562 [10] = experiment: Induction of apoptosis in human K562 cells assessed as live cells at 500 uM after 3 days by Annexin-V staining-based assay (reference value: 87.33%); type: functional
# [11] = molecular target: Nuclear factor NF-kappa-B complex (Homo sapiens) (UniProt Q00653+P19838+Q04206); experiment: Inhibition of NF-kappaB (unknown origin)/32P-labeled oligonucleotide interaction at 0.1 to 10 mM after 20 mins by electrophoretic mobility shift assay; type: protein-complex assay
# How it was run: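 Probe was a double-stranded 32P-labelled oligonucleotide (0.25 ng) in buffer of 10% glycerol, 0.05% NP-40, 10 mM Tris-HCl pH 7.5, 50 mM NaCl, 0.5 mM DTT and 10 mM MgCl2. Compound and probe were bound for 20 min at room temperature, then recombinant NF-kappaB p50 was added for a further 20 min. Samples were run on 6% polyacrylamide in 0.25× TBE at 200 V.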
# [12] = Antioxidant activity assessed as inhibition of AAPH-induced peroxyl radical generation by oxygen radical absorbance capacity assay relative to trolox; type: physicochemical
# How it was run: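 Run at 37 °C and pH 7.4 with fluorescein (85 nM) as the probe and AAPH as the peroxyl radical source. Compounds were dissolved fresh in PBS. Fluorescence read at ex 485/em 538 nm every 5 min for up to 30 min after AAPH addition. Net area under the decay curve (blank minus sample) was calibrated against Trolox at 10–50 μM and given as Trolox equivalents.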
# [13] = tested on: Trichophyton mentagrophytes; experiment: Antifungal activity against Trichophyton mentagrophytes (Robin) Blanchard CBS 160.66 assessed as growth inhibition at 20 ug/ml measured on day 7 by sabouraud dextrose agar diffusion method relative to control; type: functional; conditions: (Robin) Blanchard CBS 160.66, 168 h, read-out: GI; how it was run: as §1
# K562 [14] = experiment: Induction of apoptosis in human K562 cells assessed as dead cells at 1000 uM after 3 days by Annexin-V staining-based assay (reference value: 1.29%); type: functional
# K562 [15] = experiment: Induction of apoptosis in human K562 cells assessed as dead cells at 500 uM after 3 days by Annexin-V staining-based assay (reference value: 1.29%); type: functional
# K562 [16] = experiment: Induction of apoptosis in human K562 cells assessed as early apoptotic cells at 10 uM after 3 days by Annexin-V staining-based assay (reference value: 5.41%); type: functional
# Trichophyton rubrum [17] = experiment: Antifungal activity against Trichophyton rubrum (Castellani) Sabouraud IHME 4321 assessed as growth inhibition at 100 ug/ml measured on day 7 by sabouraud dextrose agar diffusion method relative to control; type: functional; conditions: (Castellani) Sabouraud IHME 4321, 168 h, read-out: GI; how it was run: as §1
# [18] = Antifungal activity against Microsporum canis Bodin CBS 4727 assessed as growth inhibition at 100 ug/ml measured on day 7 by sabouraud dextrose agar diffusion method relative to control; type: functional; how it was run: as §1
# Trichophyton violaceum [19] = experiment: Antifungal activity against Trichophyton violaceum Malmsten CBS 459.61 assessed as growth inhibition at 20 ug/ml measured on day 7 by sabouraud dextrose agar diffusion method relative to control; type: functional; conditions: Malmsten CBS 459.61, 168 h, read-out: GI; how it was run: as §1
# Epidermophyton floccosum [20] = experiment: Antifungal activity against Epidermophyton floccosum (Hartz) Langeron and Milochevitch CBS 358.93 assessed as growth inhibition at 100 ug/ml measured on day 7 by sabouraud dextrose agar diffusion method relative to control; type: functional; conditions: (Hartz) Langeron and Milochevitch CBS 358.93, 168 h, read-out: GI; how it was run: as §1
# K562 [21] = experiment: Induction of apoptosis in human K562 cells assessed as late apoptotic cells at 5 uM after 3 days by Annexin-V staining-based assay (reference value: 5.96%); type: functional
# K562 [22] = experiment: Induction of apoptosis in human K562 cells assessed as late apoptotic cells at 10 uM after 3 days by Annexin-V staining-based assay (reference value: 5.96%); type: functional
# Paraphyton cookei [23] = experiment: Antifungal activity against Nannizzia cajetani Ajello CBS 495.70 assessed as growth inhibition at 20 ug/ml measured on day 7 by sabouraud dextrose agar diffusion method relative to control; type: functional; conditions: Ajello CBS 495.70, 168 h, read-out: GI; how it was run: as §1
# Trichophyton tonsurans [24] = experiment: Antifungal activity against Trichophyton tonsurans Malmsten CBS 483.76 assessed as growth inhibition at 100 ug/ml measured on day 7 by sabouraud dextrose agar diffusion method relative to control; type: functional; conditions: Malmsten CBS 483.76, 168 h, read-out: GI; how it was run: as §1
# Paraphyton cookei [25] = experiment: Antifungal activity against Nannizzia cajetani Ajello CBS 495.70 assessed as growth inhibition at 100 ug/ml measured on day 7 by sabouraud dextrose agar diffusion method relative to control; type: functional; conditions: Ajello CBS 495.70, 168 h, read-out: GI; how it was run: as §1
# K562 [26] = experiment: Induction of apoptosis in human K562 cells assessed as early apoptotic cells at 1000 uM after 3 days by Annexin-V staining-based assay (reference value: 5.41%); type: functional
# K562 [27] = experiment: Induction of apoptosis in human K562 cells assessed as live cells at 10 uM after 3 days by Annexin-V staining-based assay (reference value: 87.33%); type: functional
# Nannizzia gypsea [28] = experiment: Antifungal activity against Microsporum gypseum (Bodin) Guiart and Grigorakis IHME 3999 assessed as growth inhibition at 20 ug/ml measured on day 7 by sabouraud dextrose agar diffusion method relative to control; type: functional; how it was run: as §1
# K562 [29] = experiment: Induction of apoptosis in human K562 cells assessed as dead cells at 10 uM after 3 days by Annexin-V staining-based assay (reference value: 1.29%); type: functional
# K562 [30] = experiment: Induction of apoptosis in human K562 cells assessed as early apoptotic cells at 500 uM after 3 days by Annexin-V staining-based assay (reference value: 5.41%); type: functional
# K562 [31] = experiment: Induction of apoptosis in human K562 cells assessed as apoptotic cells at 5 uM after 3 days by Annexin-V staining-based assay (reference value: 11.37%); type: functional
# K562 [32] = experiment: Induction of apoptosis in human K562 cells assessed as dead cells at 5 uM after 3 days by Annexin-V staining-based assay (reference value: 1.29%); type: functional
# [33] = tested on: Trichophyton mentagrophytes; experiment: Antifungal activity against Trichophyton mentagrophytes (Robin) Blanchard CBS 160.66 assessed as growth inhibition at 100 ug/ml measured on day 7 by sabouraud dextrose agar diffusion method relative to control; type: functional; conditions: (Robin) Blanchard CBS 160.66, 168 h, read-out: GI; how it was run: as §1
# K562 [34] = experiment: Induction of apoptosis in human K562 cells assessed as live cells at 1000 uM after 3 days by Annexin-V staining-based assay (reference value: 87.33%); type: functional
# K562 [35] = experiment: Antiproliferative activity against human K562 cells assessed as cell number after 3 days by Coulter counter; conditions: K562, 72 h
# [36] = Antioxidant activity assessed as superoxide anion radical scavenging by photochemiluminescence method relative to trolox using formulation containing O/W; type: physicochemical
# [37] = Antifungal activity against Microsporum canis Bodin CBS 4727 assessed as growth inhibition at 20 ug/ml measured on day 7 by sabouraud dextrose agar diffusion method relative to control; type: functional; how it was run: as §1
# K562 [38] = experiment: Induction of apoptosis in human K562 cells assessed as apoptotic cells at 1000 uM after 3 days by Annexin-V staining-based assay (reference value: 11.37%); type: functional
# Epidermophyton floccosum [39] = experiment: Antifungal activity against Epidermophyton floccosum (Hartz) Langeron and Milochevitch CBS 358.93 assessed as growth inhibition at 20 ug/ml measured on day 7 by sabouraud dextrose agar diffusion method relative to control; type: functional; conditions: (Hartz) Langeron and Milochevitch CBS 358.93, 168 h, read-out: GI; how it was run: as §1
# K562 [40] = experiment: Induction of apoptosis in human K562 cells assessed as early apoptotic cells at 5 uM after 3 days by Annexin-V staining-based assay (reference value: 5.41%); type: functional
# Nannizzia gypsea [41] = experiment: Antifungal activity against Microsporum gypseum (Bodin) Guiart and Grigorakis IHME 3999 assessed as growth inhibition at 100 ug/ml measured on day 7 by sabouraud dextrose agar diffusion method relative to control; type: functional; conditions: (Bodin) Guiart and Grigorakis IHME 3999, 168 h, read-out: GI; how it was run: as §1
# Trichophyton violaceum [42] = experiment: Antifungal activity against Trichophyton violaceum Malmsten CBS 459.61 assessed as growth inhibition at 100 ug/ml measured on day 7 by sabouraud dextrose agar diffusion method relative to control; type: functional; conditions: Malmsten CBS 459.61, 168 h, read-out: GI; how it was run: as §1
# Nannizzia gypsea [43] = experiment: Antifungal activity against Nannizzia gypsea (Bodin) Guiart et Grigoraki CBS 286.63 assessed as growth inhibition at 20 ug/ml measured on day 7 by sabouraud dextrose agar diffusion method relative to control; type: functional; how it was run: as §1
# Sequence of Nuclear factor NF-kappa-B complex (Homo sapiens) (P19838 whole entry, looked up): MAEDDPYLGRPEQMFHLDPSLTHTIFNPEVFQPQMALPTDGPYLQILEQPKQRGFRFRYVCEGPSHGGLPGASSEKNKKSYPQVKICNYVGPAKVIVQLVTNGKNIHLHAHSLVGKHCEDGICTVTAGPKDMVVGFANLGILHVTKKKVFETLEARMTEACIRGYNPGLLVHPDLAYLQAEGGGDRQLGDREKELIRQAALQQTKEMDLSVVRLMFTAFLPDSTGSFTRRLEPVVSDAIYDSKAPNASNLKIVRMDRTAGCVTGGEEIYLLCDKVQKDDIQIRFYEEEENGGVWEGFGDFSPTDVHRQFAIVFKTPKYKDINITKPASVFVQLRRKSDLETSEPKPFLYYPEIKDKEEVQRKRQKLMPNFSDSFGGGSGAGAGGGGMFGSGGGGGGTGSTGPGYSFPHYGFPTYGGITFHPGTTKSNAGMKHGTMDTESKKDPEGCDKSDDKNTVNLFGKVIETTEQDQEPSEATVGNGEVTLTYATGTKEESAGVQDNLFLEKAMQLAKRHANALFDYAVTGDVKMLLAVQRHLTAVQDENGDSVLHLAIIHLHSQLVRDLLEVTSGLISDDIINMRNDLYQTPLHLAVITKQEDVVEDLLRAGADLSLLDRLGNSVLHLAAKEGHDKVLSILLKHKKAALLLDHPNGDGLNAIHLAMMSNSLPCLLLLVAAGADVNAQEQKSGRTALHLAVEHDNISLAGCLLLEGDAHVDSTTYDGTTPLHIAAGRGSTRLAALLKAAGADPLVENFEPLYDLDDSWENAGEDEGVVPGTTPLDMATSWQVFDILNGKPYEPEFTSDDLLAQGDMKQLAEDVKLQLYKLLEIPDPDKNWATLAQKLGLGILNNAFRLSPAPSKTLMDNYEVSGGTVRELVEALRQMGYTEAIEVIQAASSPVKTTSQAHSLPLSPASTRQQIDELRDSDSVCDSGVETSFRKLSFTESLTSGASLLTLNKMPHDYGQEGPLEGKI
# Sequence of Nuclear factor NF-kappa-B complex (Homo sapiens) (Q00653 whole entry, looked up): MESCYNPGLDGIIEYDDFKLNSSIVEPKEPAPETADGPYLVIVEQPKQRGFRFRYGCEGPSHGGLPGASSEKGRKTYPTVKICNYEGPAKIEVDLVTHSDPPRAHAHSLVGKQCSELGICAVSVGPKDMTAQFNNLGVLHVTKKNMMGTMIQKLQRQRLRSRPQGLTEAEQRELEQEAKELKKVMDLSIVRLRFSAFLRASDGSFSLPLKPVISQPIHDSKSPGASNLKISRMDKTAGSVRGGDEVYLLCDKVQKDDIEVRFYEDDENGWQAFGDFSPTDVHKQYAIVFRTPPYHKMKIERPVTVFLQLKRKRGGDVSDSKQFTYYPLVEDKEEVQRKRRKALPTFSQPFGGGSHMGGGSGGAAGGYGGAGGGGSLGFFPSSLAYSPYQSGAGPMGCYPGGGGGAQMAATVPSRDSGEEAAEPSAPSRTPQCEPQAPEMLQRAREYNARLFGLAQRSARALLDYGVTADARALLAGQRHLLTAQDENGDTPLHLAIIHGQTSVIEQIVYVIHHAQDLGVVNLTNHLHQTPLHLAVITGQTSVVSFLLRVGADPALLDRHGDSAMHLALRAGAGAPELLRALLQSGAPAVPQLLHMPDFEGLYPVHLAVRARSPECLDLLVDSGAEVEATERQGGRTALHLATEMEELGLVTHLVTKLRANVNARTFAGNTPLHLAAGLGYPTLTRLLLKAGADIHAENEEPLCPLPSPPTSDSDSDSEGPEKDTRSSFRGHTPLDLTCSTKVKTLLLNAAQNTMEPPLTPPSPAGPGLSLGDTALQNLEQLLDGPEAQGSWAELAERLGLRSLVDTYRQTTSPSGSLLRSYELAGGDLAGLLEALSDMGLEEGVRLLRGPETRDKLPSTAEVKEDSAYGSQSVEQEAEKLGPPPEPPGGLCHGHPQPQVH
# Sequence of Nuclear factor NF-kappa-B complex (Homo sapiens) (Q04206 whole entry, looked up): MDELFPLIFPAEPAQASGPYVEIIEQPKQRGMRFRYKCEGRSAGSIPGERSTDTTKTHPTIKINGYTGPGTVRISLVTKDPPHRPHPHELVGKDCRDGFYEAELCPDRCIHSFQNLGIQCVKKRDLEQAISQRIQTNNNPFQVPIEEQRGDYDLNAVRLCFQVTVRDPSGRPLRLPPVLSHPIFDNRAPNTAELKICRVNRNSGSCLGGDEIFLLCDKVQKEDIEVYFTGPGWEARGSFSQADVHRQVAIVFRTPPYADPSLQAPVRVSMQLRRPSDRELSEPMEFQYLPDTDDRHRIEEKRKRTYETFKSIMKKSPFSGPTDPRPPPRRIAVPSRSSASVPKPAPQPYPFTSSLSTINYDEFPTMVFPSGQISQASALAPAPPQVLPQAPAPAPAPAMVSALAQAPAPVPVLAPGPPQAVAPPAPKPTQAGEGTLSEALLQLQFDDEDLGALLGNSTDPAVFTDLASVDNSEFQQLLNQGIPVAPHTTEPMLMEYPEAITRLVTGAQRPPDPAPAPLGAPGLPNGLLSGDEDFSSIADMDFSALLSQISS
compound,measurement,setting,value
C[C@@H]1O[C@@H](OC[C@H]2O[C@@H](Oc3c(-c4ccc(O)c(O)c4)oc4cc(O)cc(O)c4c3=O)[C@H](O)[C@@H](O)[C@@H]2O)[C@H](O)[C@H](O)[C@H]1O [RUTIN],growth inhibition (GI),Nannizzia gypsea [1],inactive
same,Activity,[2],1883.08 µmol/g
same,inhibition of growth at 20 µg/mL,Trichophyton rubrum [3],6.1%
same,Activity,K562 [4],inactive
same,Activity,K562 [5],6.15%
same,Activity,K562 [6],inactive
same,Activity,K562 [7],4.05%
same,inhibition of growth at 20 µg/mL,Trichophyton tonsurans [8],0%
same,Activity,K562 [9],13.2%
same,Activity,K562 [10],88.15%
same,inhibition,[11],Active
same,Activity,[12],10708.06 µmol/g
same,inhibition of growth at 20 µg/mL,[13],0%
same,Activity,K562 [14],0.4%
same,Activity,K562 [15],0.65%
same,Activity,K562 [16],inactive
same,inhibition of growth at 100 µg/mL,Trichophyton rubrum [17],9.9%
same,growth inhibition (GI),[18],inactive
same,inhibition of growth at 20 µg/mL,Trichophyton violaceum [19],2.1%
same,inhibition of growth at 100 µg/mL,Epidermophyton floccosum [20],2.2%
same,Activity,K562 [21],inactive
same,Activity,K562 [22],inactive
same,inhibition of growth at 20 µg/mL,Paraphyton cookei [23],3.3%
same,inhibition of growth at 100 µg/mL,Trichophyton tonsurans [24],2.8%
same,inhibition of growth at 100 µg/mL,Paraphyton cookei [25],12.3%
same,Activity,K562 [26],8.6%
same,Activity,K562 [27],inactive
same,growth inhibition (GI),Nannizzia gypsea [28],inactive
same,Activity,K562 [29],inactive
same,Activity,K562 [30],9.15%
same,Activity,K562 [31],inactive
same,Activity,K562 [32],inactive
same,inhibition of growth at 100 µg/mL,[33],3.3%
same,Activity,K562 [34],84.85%
same,IC50,K562 [35],897 µM
same,Activity,[36],5.04 µmol/g
same,growth inhibition (GI),[37],inactive
same,Activity,K562 [38],14.75%
same,inhibition of growth at 20 µg/mL,Epidermophyton floccosum [39],1.9%
same,Activity,K562 [40],inactive
same,inhibition of growth at 100 µg/mL,Nannizzia gypsea [41],4.1%
same,inhibition of growth at 100 µg/mL,Trichophyton violaceum [42],4.2%
same,growth inhibition (GI),Nannizzia gypsea [43],inactive
